For series [1], the system named is P. berghei QIMR. Nature of the series: In vivo anti-Plasmodium efficacy in infected BALB/c mice. To be noted: for peripheral blood parasitemia compared to vehicle-only control mice: 25 mg/kg oral gavage twice daily for four days; for days after infection with significant reduction in parasitemia (P < 0.05): 25 mg/kg orally twice daily for four days. In short, it runs like this:
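Female BALB/c mice, 6–8 weeks old, six per group, infected i.p. with […] P. berghei QIMR-infected erythrocytes from a passage mouse. Oral gavage of 25 mg/kg test compound in DMSO/PBS (100 μL) twice daily for four days, starting 2 h p.i. with 4 h between doses. Chloroquine 10 mg/kg oral twice daily for three days. Giemsa thin smears read daily from day 4 (>800 erythrocytes per mouse).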

The conditions of series [2]: female BALB/c nude mice, oral 50 mg/kg; ref Yeo et al., 2007; cited from earlier work.
For series [3] the following is noted: cited from earlier work.
The test system of series [4] is P. falciparum 3D7. Nature of the series: P. falciparum 3D7 3H-hypoxanthine incorporation growth inhibition assay. It counts as cell-based. Particulars: Plasmodium falciparum, 3D7, 48 h, read-out: P. falciparum 3D7 IC50.
The test system of series [5] is P. knowlesi A1H.1. Nature of the series: P. knowlesi A1H.1 3H-hypoxanthine incorporation growth inhibition assay. It counts as cell-based. Particulars: Plasmodium knowlesi, 48 h, read-out: P. knowlesi A1H.1 IC50.
Series [6] has as its system Plasmodium parasites. Nature of the series: Ratios derived from Table 1 IC50 values. It counts as cell-based.
Series [7] deals with free L. donovani promastigotes. Nature of the series: Resazurin reduction assay, L. donovani promastigotes. To be noted: for inhibition at 20 µM: Leishmania donovani, read-out: inhibition of free L. donovani promastigotes. It counts as cell-based, Leishmania donovani.
For series [8], the system named is S. mansoni adult worms. Nature of the series: Adult worm pair stability and egg laying in culture. It counts as cell-based, Schistosoma mansoni. In short, it runs like this: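 S. mansoni adult worm pairs kept in culture with test compound at 10 μM. Pairing and egg laying expressed as mean % of DMSO control (set to 100%). Praziquantel (10 μM) served as control. Run in triplicate on two separate occasions.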

Series [9] deals with human Neonatal Foreskin Fibroblast (NFF) cells. Particulars: read-out: NFF IC50; previously published; ref Engel et al., 2015; cited from earlier work.
Series [10] concerns Human Embryonic Kidney (HEK 293) cells. To be noted: read-out: HEK 293 IC50; previously published; ref Engel et al., 2015; cited from earlier work.
Series [11] can be described thus: Oral pharmacokinetics in humans. It counts as in vivo.
Series [12] in a line: Oral pharmacokinetics in mice. To be noted: mice dosed orally with 50 mg/kg; ref Yeo et al., 2007.
Where [13] appears, read: humans, 200–600 mg oral vorinostat, ref Kavanaugh et al., 2010.
Where [14] appears, read: humans, 15–80 mg oral panobinostat, ref Prince et al., 2009.

Molecules are shown by their SMILES. Where two headings read alike, the source gives them in different places. Marks after values point to notes of the source that are not given here.

Data on 6 molecules can be found in article PMC5241585 (International Journal for Parasitology: Drugs and Drug …, 2016).

As to `O=C(CCCCCCC(=O)Nc1ccccc1)NO` [Vorinostat], in [1], the “peripheral blood parasitemia compared to vehicle-only control mice” value is on record as “significant reduction” and the “days after infection with significant reduction in parasitemia (P < 0.05)” value fell in the range of 4 to 7 days. The “AUC0−∞” value in series [2] is on record as 619 ng⋅h/mL. In series [3] (setting [13]), the “AUC0−∞” value is recorded as 1698 ng⋅h/mL and the Cmax (usually the peak of the concentration-time curve) is on record as 658 ng/mL.

Regarding `C/C=C1\NC(=O)[C@H]2CSSCC/C=C/[C@H](CC(=O)N[C@H](C(C)C)C(=O)N2)OC(=O)[C@H](C(C)C)NC1=O` [Romidepsin], the IC50 (in general, the concentration needed to halve the response being measured) in series [4] was 140 nM; in series [5], 210 nM; in [9] it was 1 nM; in series [10], under 5 nM. Besides, the “selectivity for the parasite over NFF or HEK 293 cells” value in [6] (P. knowlesi vs human cells, in abstract) was “not selective”. Moreover, the “inhibition of free L. donovani promastigotes” value in [7] (20 μM) is on record as “no growth inhibition”. Also, in [8] (10 μM), the “inhibition of adult worm pairing” value was “completely inhibited”. Also, the “inhibition of egg production” value in series [8] (10 μM) is reported as “completely inhibited”.

Take `O=C(C1CCCCC1)N1CC(=O)N2CCc3ccccc3C2C1` (stereo not drawn) [praziquantel]: the “effect on adult worms” value in series [8] (10 μM) is “induced the death of adult worms”. For the same molecule, the viability (in general, a per cent measure of how many cells are alive, often set against a control) at 10 µM in series [8] (Schistosoma mansoni, read-out: adult worm viability) came to 10%.

For `Cc1[nH]c2ccccc2c1CCNCc1ccc(/C=C/C(=O)NO)cc1` [Panobinostat], the IC50 in series [4] is 4 nM; in series [5] it was 9 nM; in series [9] it was 70 nM; in series [10], 180 nM. In series [6] (from Table 1 IC50 values), the “greater inhibitory potency against Plasmodium parasites in vitro than vorinostat” value was 40–60 fold. Besides, the inhibition (usually the percentage by which the read-out fell short of the control) at 20 µM in [7] lay in the range of 20 to 35%. The inhibition at 10 µM was 30 to 40% in series [8] (Schistosoma mansoni, read-out: inhibition of adult worm pairing) and about 50% in [8] (Schistosoma mansoni, read-out: inhibition of egg production). In addition, the “peripheral blood parasitemia compared to vehicle-only control mice” value in series [1] is “significant reduction”. Besides, the “reduction in mean peripheral parasitemia compared to vehicle-only control” value in [1] (25 mg/kg oral gavage twice daily, days 4-10) is 2–3 fold. Also, the “survival compared to vehicle control group” value in series [1] (25 mg/kg oral gavage twice daily, p = 0.0013) was “significantly improved”. For the same molecule, in [1], the “days after infection with significant reduction in parasitemia (P < 0.05)” value was 4 to 10 days. Also, the “half-life in humans compared to mice” value in series [11] (from Table 2 values) is 6–10 fold. Further, the “oral bioavailability (F%) in humans compared to mice” value in [11] (from Table 2 values) is recorded as “approximately five”. The Cmax is about 70 nM in series [11] (human, in vivo, po, 20 mg) and 23 to 71 ng/mL in series [3] (setting [14]). In addition, the “adverse effects in humans” value in series [3] (20 mg oral dose, ref FARYDAK product sheet (Novartis)) is on record as “adverse effects are commonly reported”. In series [3] (setting [14]), the “AUC0−∞” value is listed as 183–373 ng⋅h/mL. In addition, in [3] (setting [14]), the t1/2 is 16–30 ^d h. The “mean Cmax” value in series [3] (humans, single oral dose 20 mg, ref European Medicines Agency, 2015) was 24.3 (±12) ng/mL. Besides, in series [12], the “half-life longer than vorinostat” value is over 2 fold.

Turning to `CCN(CC)CCCC(C)Nc1ccnc2cc(Cl)ccc12` (stereo not drawn) [Chloroquine], the IC50 in series [4] is 10 nM; in series [5], 10 nM; in series [9], 48900 nM. Also, the peripheral blood parasitemia entry in [1] (10 mg/kg orally twice daily beginning 2 h p.i., data not shown) is “did not develop detectable peripheral blood parasitemia”.

Regarding `O=C(/C=C/c1cccc(S(=O)(=O)Nc2ccccc2)c1)NO` [Belinostat], the IC50 in [4] was 170 nM; in series [5] it was 190 nM; in series [9], 2370 nM; in [10] it was 1420 nM. The inhibition at 20 µM in series [7] lay in the range of 20 to 35%.
